Activity calls are given as the source filed them. The rule behind the calls is not given here.

Drawing on ChEMBL document CHEMBL3272008, “Synthesis and biological actions of 2-substituted quinolizidines” (J Med Chem, 1976), this text covers LD50, Activity and T for five compounds.

A short description of series [1]: Acute toxicity in ip dosed Swiss-Webster mouse administered as single dose after 7 days. In kind it is organism-based. Particulars: in vivo. The essentials: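 Mice given a single ip dose at each of four dose levels; lethality followed over 7 days; LD50 with 95% confidence limits estimated by the method of Weil. Compounds dissolved in minimal 1.5 M NaH2PO4, diluted with water; haloperidol in minimal 50% (w/v) tartaric acid-water.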

The subject of series [2] is Mus musculus. Kind of series: Depression of forced motor activity in Swiss-Webster mouse at 50 mg/kg, ip after 30 mins by rotarod test relative to control. The class given is functional. Particulars: route intraperitoneal. The essentials:
(§1)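 Mice were dosed ip with vehicle or compound dissolved in a minimum of 1.5 M NaH2PO4 and diluted with water. On the rotarod, speed was 4 rpm for 30 sec, then 6 rpm for 30 sec, then increased every 30 sec up to a maximum of 50 rpm until the fall. Each mouse had four trials, two per day on two consecutive days, spaced 4–6 hr apart. The fourth trial was run 30 min after dosing. The read-out was trial time (sec) as % of control, with significance by Student's t test (p < 0.05).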
For orientation: Falling from the rotarod earlier than controls is read as motor impairment.

Series [3] concerns Mus musculus. Kind of series: Depression of forced motor activity in Swiss-Webster mouse at 25 mg/kg, ip after 30 mins by rotarod test relative to control. The class given is functional. Conditions: route intraperitoneal. Summed up: as §1
Series [4] relates to Mus musculus. The series can be described thus: Depression of forced motor activity in Swiss-Webster mouse at 100 mg/kg, ip after 30 mins by rotarod test relative to control. In kind it is functional. Particulars: route intraperitoneal. Summed up:
(§2)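 Rotarod in mice: rod at 4 rpm for 30 sec, 6 rpm next 30 sec, then stepped up every 30 sec (max 50 rpm) until fall. Six mice at a time, four trials (two per day, 4–6 hr apart, two consecutive days); vehicle or compound ip 30 min before fourth trial. Time on rod as % of control; Student's t test, p < 0.05.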

For series [5], the system named is Mus musculus. The series can be described thus: Depression of forced motor activity in ip dosed Swiss-Webster mouse after 30 mins by rotarod test relative to control. The class given is functional, organism-based. Summed up: as §1
Series [6] deals with Mus musculus. Kind of series: Depression of spontaneous motor activity in Swiss-Webster mouse at 50 mg/kg, ip by photocell cage test relative to control. In kind it is functional. Conditions: route intraperitoneal. Summed up:
(§3)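 Compound was dissolved in minimal 1.5 M NaH2PO4, diluted with water and given ip. Two mice given the same dose went into each of three photocell actophotometer cages 10 min after the rotarod test started. Counts were taken over 15 min, starting 5 min after placement. A factorial design across cages cancelled differences between units. Results were given as % of control, with significance by Student's t test (p < 0.05).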

Series [7] has as its system Mus musculus. Kind of series: Depression of spontaneous motor activity in Swiss-Webster mouse at 25 mg/kg, ip by photocell cage test relative to control. Particulars: route intraperitoneal. The class given is functional. The essentials: as §3
Series [8] deals with Mus musculus. Kind of series: Depression of spontaneous motor activity in Swiss-Webster mouse at 100 mg/kg, ip by photocell cage test relative to control. The class given is functional. Conditions: route intraperitoneal. The essentials: (§4)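 Spontaneous activity in three photocell cages: two mice given the same ip dose placed per cage 10 min after rotarod start; 15-min count begun 5 min after placement. Each dose run in factorial design across all three cages to offset unit sensitivity. Counts expressed as % of control; Student's t test, p < 0.05.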

The test system of series [9] is Mus musculus. The series can be described thus: Depression of spontaneous motor activity in ip dosed Swiss-Webster mouse by photocell cage test relative to control. The class given is functional, organism-based. Summed up: as §3
The test system of series [10] is Rattus norvegicus. Kind of series: Depression of motor activity in Wistar rat at 50 mg/kg, ip after 1 to 5 hrs. The arrangement: dose 50 mg/kg. In kind it is functional, organism-based. The essentials: (§5)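 Male Wistar rats (175–225 g) dosed ip (vehicle dilute NaH2PO4 in water). Gross behaviour observed; respiratory rate, heart rate, rectal temperature and pupil size measured. Three treated rats per dose compared with one control.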

The test system of series [11] is Rattus norvegicus. Kind of series: Reduction in respiratory rate in Wistar rat at 50 mg/kg, ip. The arrangement: dose 50 mg/kg. The class given is functional, organism-based. Summed up: as §5
Series [12] has as its system Rattus norvegicus. Kind of series: Reduction in heart rate in Wistar rat at 50 mg/kg, ip. The arrangement: dose 50 mg/kg. In kind it is functional, organism-based. The essentials: as §5
Series [13] concerns Rattus norvegicus. Kind of series: Reduction in body temperature in Wistar rat at 50 mg/kg, ip relative to control. In kind it is functional. Particulars: route intraperitoneal. Summed up: as §5
Series [14] deals with Rattus norvegicus. The series can be described thus: Increase in pupil size in Wistar rat at 50 mg/kg, ip. In kind it is functional, organism-based. The arrangement: dose 50 mg/kg. The essentials: as §5
Series [15] concerns Rattus norvegicus. The series can be described thus: Reduction in ptosis in Wistar rat at 50 mg/kg, ip after 1 to 5 hrs. The class given is functional, organism-based. Also noted: dose 50 mg/kg. The essentials: as §5
For series [16], the system named is Mus musculus. Kind of series: Depression of forced motor activity in Swiss-Webster mouse at 12.5 mg/kg, ip after 30 mins by rotarod test relative to control. In kind it is functional. Conditions: route intraperitoneal. Summed up:
as §1

The test system of series [17] is Mus musculus. Kind of series: Depression of spontaneous motor activity in Swiss-Webster mouse at 12.5 mg/kg, ip by photocell cage test relative to control. The class given is functional. Particulars: route intraperitoneal. The essentials:
as §3

For series [18], the system named is Mus musculus. The series can be described thus: Depression of forced motor activity in Swiss-Webster mouse at 10 mg/kg, ip after 30 mins by rotarod test relative to control. Particulars: route intraperitoneal. In kind it is functional. Summed up:
as §2

Series [19] relates to Mus musculus. Kind of series: Depression of forced motor activity in Swiss-Webster mouse at 5 mg/kg, ip after 30 mins by rotarod test relative to control. In kind it is functional. Particulars: route intraperitoneal. Summed up:
as §2

In series [20] the test system is Mus musculus. The series can be described thus: Depression of spontaneous motor activity in Swiss-Webster mouse at 10 mg/kg, ip by photocell cage test relative to control. The class given is functional. Particulars: route intraperitoneal. Summed up: as §4
In series [21] the test system is Mus musculus. Kind of series: Depression of spontaneous motor activity in Swiss-Webster mouse at 5 mg/kg, ip by photocell cage test relative to control. In kind it is functional. Particulars: route intraperitoneal. The essentials: as §4
For series [22], the species on record is Rattus norvegicus. Kind of series: Reduction in respiration rate in Wistar rat. The class given is functional, organism-based. The essentials:
as §5

The species named for series [23] is Rattus norvegicus. Kind of series: Increase in heart rate in Wistar rat. In kind it is functional, organism-based. Summed up: as §5
For series [24], the system named is Rattus norvegicus. The series can be described thus: Increase in motor activity in Wistar rat at 5 to 30 mg/kg, ip. In kind it is functional, organism-based. Summed up:
as §5

Take `O[C@]1(c2ccc(Cl)cc2)CCN2CCCCC2C1` (some centres not stated): the LD50 (commonly the dose at which mortality reaches 50%) at 168 h in series [1] was found to be 229 mg/kg. The Activity with Mus musculus [2] was 26.7%; in the series with Mus musculus [3] it was 71.3%; in the series on Mus musculus [4], 9.7%; in the series with Mus musculus [5], “Dose-dependent effect”; in the series on Mus musculus [6] it was 18.1%; in the series on Mus musculus [7] it was 19.4%. The Activity with Mus musculus [8] was 2.6%; with Mus musculus [9], “Dose-dependent effect”. The outcome in the series with Rattus norvegicus [10], in the series with Rattus norvegicus [11], in the series with Rattus norvegicus [12], in the series on Rattus norvegicus [14] and in the series with Rattus norvegicus [15] was Active. Besides, the T in the series on Rattus norvegicus [13] was 1 °C.

On to `O[C@]1(c2ccc(C(F)(F)F)cc2)CCN2CCCCC2C1` (single isomer, unassigned), for which, in [1], the LD50 at 168 h came to 125 mg/kg. Moreover, the Activity in the series on Mus musculus [2] stood at 31.5%; in the series on Mus musculus [3], 100.6%; with Mus musculus [16] it was 115.2%; in the series on Mus musculus [6] it was 17.5%; in the series on Mus musculus [7], 39.3%; in the series with Mus musculus [17], 90%. In addition, the Activity entry in the series with Mus musculus [9] is “Dose-dependent effect”.

In [1], `O[C@]1(c2cccc(Cl)c2)CCN2CCCCC2C1` (single isomer, unassigned) had an LD50 at 168 h of 134 mg/kg. Also, the Activity worked out at 34.3% in the series on Mus musculus [2]; 83.6% in the series on Mus musculus [3]; 88.6% in the series with Mus musculus [16]; 74.3% in the series on Mus musculus [6]; 89.9% with Mus musculus [7].

In series [1], `O[C@]1(c2cccc(C(F)(F)F)c2)CCN2CCCCC2C1` (single isomer, unassigned) returned an LD50 at 168 h of 137 mg/kg. The Activity with Mus musculus [2] worked out at 56.6%; in the series on Mus musculus [3], 98.1%; with Mus musculus [16], 107.2%; in the series with Mus musculus [6], 35.4%; with Mus musculus [7], 45.1%; in the series with Mus musculus [17], 70.3%. In addition, the Activity entry in the series on Mus musculus [9] is “Dose-dependent effect”.

Compound `O[C@@]1(c2ccc(Cl)cc2)CCN2CCCCC2C1` (single isomer, unassigned) displayed an LD50 at 168 h in series [1] of 67.5 mg/kg. Further, the Activity with Mus musculus [3] came out at 87.6%; with Mus musculus [18], 101.9%; in the series on Mus musculus [19], 105.9%; with Mus musculus [7], 22.5%; with Mus musculus [20] it was 439.6%; with Mus musculus [21], 526.8%. Moreover, the result in the series filed under Rattus norvegicus [22] and in the series filed under Rattus norvegicus [23] was Active. Further, in the series on Rattus norvegicus [24], the result was inactive.
